In ChEMBL document CHEMBL1140910, “Fluorinated benzyloxyphenyl piperidine-4-carboxamides with dual function against thrombosis: inhibitors of factor Xa and platelet aggregation” (J Med Chem, 2009):
Activity calls are given as the source filed them. The calls are words filed in the database; no cut-off is given here.

What was measured:
Platelet [1] = assay: Inhibition of ADP-induced platelet aggregation in human platelet rich plasma; assay type: functional
Method in brief: (§1)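 Citrated human venous blood spun 800 rpm 15 min at 21 °C for PRP, platelets adjusted to 230000 µL-1 with PPP. PRP preincubated with compound (final 10 µM–1 mM, 0.5% DMSO) 5 min at 37 °C with stirring, then 10 µM final ADP or epinephrine. Turbidimetric (Born) transmittance at 640 nm over 5 min. IC50 from sigmoid fit, ≥3 determinations in duplicate, mean ± SEM.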

Prothrombin (Bos taurus) = Prothrombin (Bos taurus) (UniProt P00735); assay: Inhibition of bovine factor 2a at 250 uM by amydolitic assay
Method in brief: (§2)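 Bovine thrombin (0.41 U/mL) in 10 mM Tris pH 8 with 0.15 M NaCl and 0.1% PEG 6000, compound (final 10 nM–0.25 mM, ≤2% DMSO) for 30 min at 25 °C, then 0.050 mM S-2238.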

Plasma [2] = assay: Anticoagulant activity in human plasma assessed as concentration required to double the activated partial thromboplastin time; assay type: functional
Method in brief: (§3)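 Pooled lyophilized human plasma with aPTT reagent and 0.025 mol/L CaCl2; inhibitor or solvent at increasing concentrations incubated with plasma 3 min at 37 °C. Clotting time read on a coagulometer against control plasma, triplicate measurements; concentration giving 2-fold aPTT prolongation calculated from concentration-response curves.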

Platelet [3] = assay: Inhibition of epinephrine-induced platelet aggregation in human platelet rich plasma; assay type: functional; method in brief: as §1
Coagulation factor X [4] = biological target: T1, Coagulation factor X (Homo sapiens, UniProt P00742); assay: Inhibition of human factor 10a by amydolitic assay
Method in brief: (§4)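 Human factor Xa (2 nM) in 10 mM Tris pH 8, 0.15 M NaCl, 0.1% PEG 6000, preincubated 30 min at 25 °C with compound (final 10 nM–0.25 mM, ≤2% DMSO). Started with 0.04 mM S-2765; p-nitroanilide release at 405 nm for 5 min, 25 °C. Initial velocities give IC50 (≥3 determinations), Ki by Cheng-Prusoff.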

[5] = Inhibition of bovine alpha-chymotrypsin by amydolitic assay; set-up: species or system Bos taurus
Method in brief: (§5)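 Bovine α-chymotrypsin (0.4 µg/mL) in 50 mM Tris pH 7.5 with 50 mM CaCl2, incubated with compound (final 10 nM–0.25 mM) or DMSO 10 min at 25 °C. Substrate 0.185 mM N-succinyl-Ala-Ala-Pro-Phe-p-nitroanilide added; 405 nm read 5 min at 25 °C. Initial-rate IC50 (≥3 determinations) converted to Ki by Cheng-Prusoff.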

Coagulation factor X [6] = biological target: T1, Coagulation factor X; assay: Inhibition of human factor 10a at 250 uM by amydolitic assay; method in brief: as §4
Bos taurus = species on record: Bos taurus; assay: Inhibition of bovine alpha-chymotrypsin at 250 uM by amydolitic assay; method in brief: as §5
Prothrombin = Prothrombin (Bos taurus, UniProt P00735); assay: Inhibition of bovine factor 2a by amydolitic assay; method in brief: as §2
Plasma [7] = assay: Anticoagulant activity in human plasma assessed as effect on double the activated partial thromboplastin time upto 1 mM; assay type: functional, cell-free; method in brief: as §3

T1 sequence (P00742 41-179 limits assumed): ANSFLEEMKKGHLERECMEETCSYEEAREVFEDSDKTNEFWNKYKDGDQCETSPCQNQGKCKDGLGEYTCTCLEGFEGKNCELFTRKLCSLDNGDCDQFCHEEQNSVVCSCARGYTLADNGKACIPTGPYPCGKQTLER
T1 sequence (P00742 235-488 limits assumed): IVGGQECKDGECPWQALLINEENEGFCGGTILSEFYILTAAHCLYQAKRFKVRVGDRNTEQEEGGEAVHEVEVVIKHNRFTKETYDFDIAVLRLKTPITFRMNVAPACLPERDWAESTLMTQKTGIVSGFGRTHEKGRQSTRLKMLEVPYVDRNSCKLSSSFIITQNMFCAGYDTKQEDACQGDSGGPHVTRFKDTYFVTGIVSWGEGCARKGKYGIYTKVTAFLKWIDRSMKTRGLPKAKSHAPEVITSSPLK

Row | SMILES | IC50 (Platelet [1]) [µM] | inhibition (Prothrombin (Bos taurus)) [%] | 2PT (Plasma [2]) [µM] | IC50 (Platelet [3]) [µM] | Ki (Coagulation factor X [4]) [µM] | Ki [5] [µM] | inhibition (Coagulation factor X [6]) [%] | inhibition (Bos taurus) [%] | Ki (Prothrombin) [µM] | Activity (Plasma [7])
1 | O=C(Nc1cccc(OCc2ccc(-c3cccc(F)c3)cc2)c1)C1CCNCC1 | 34.7 | < 30 | 205 | 14.4 | 0.177 | 31 |  |  |  | 
2 | O=C(Nc1ccc(OCc2ccc(F)cc2)cc1)C1CCNCC1 | 121 | < 30 |  | 93 |  |  | < 30 |  |  | 
3 | COc1ccc(NC(=O)C2CCCNC2)cc1 (centres undefined) | 983 |  |  |  |  |  |  |  |  | 
4 | O=C(Nc1cccc(OCc2ccc(-c3cc(F)ccc3F)cc2)c1)C1CCNCC1 |  | < 30 |  |  | 1.27 |  |  | < 30 |  | 
5 | N=C(N)N1CCC(C(=O)Nc2cccc(OCc3ccc(F)cc3)c2)CC1 | 768 |  |  |  | 33.8 |  |  |  | 20.8 | 
6 | O=C(Nc1cccc(OCc2ccc(-c3c(F)cccc3F)cc2)c1)C1CCNCC1 |  | < 30 |  |  | 1.45 |  |  | < 30 |  | 
7 | N=C(N)N1CCCC(C(=O)Nc2cccc(OCc3ccc(-c4ccccc4)cc3)c2)C1 (centres undefined) | > 1000 |  |  |  | 2 |  |  |  | 31.3 | 
8 | O=C(Nc1cccc(OCc2ccc(-c3cc(F)cc(F)c3)cc2)c1)C1CCNCC1 | 27.8 | < 30 | 190 | 17 | 0.13 | 60.3 |  |  |  | 
9 | O=C(Nc1cccc(OCc2ccc(-c3ccccc3F)cc2)c1)C1CCNCC1 | 62.7 | < 30 |  |  | 0.767 |  |  | < 30 |  | 
10 | O=C(Nc1cccc(OCc2ccc(-c3cc(F)c(F)c(F)c3)cc2)c1)C1CCNCC1 | 76.7 | < 30 |  |  | 0.666 |  |  | < 30 |  | 
11 | O=C(Nc1cccc(OCc2ccccc2)c1)C1CCNCC1 | 229 | < 30 |  |  |  |  | < 30 |  |  | inactive
12 | CCCCCCOc1cccc(NC(=O)C2CCCNC2)c1 (centres undefined) | 113 | < 30 |  |  |  |  | < 30 |  |  | 
13 | O=C(Nc1cccc(OCc2ccc(-c3ccc(F)cc3)cc2)c1)C1CCNCC1 | 35 | < 30 |  | 19 | 3.87 |  |  | < 30 |  | 
14 | O=C(Nc1cccc(OCc2ccc(F)cc2)c1)C1CCCNC1 (centres undefined) | 103 | < 30 |  | 70 | 260 |  |  |  |  | 
15 | O=C(Nc1ccc(OCc2ccc(-c3ccccc3)cc2)cc1)C1CCNCC1 | 135 | < 30 |  |  | 126 |  |  |  |  | 
16 | CCCCCCOc1ccc(NC(=O)C2CCCNC2)cc1 (centres undefined) | 85 | < 30 |  | 43 |  |  | < 30 |  |  | 
17 | O=C(Nc1cccc(OCc2ccc(-c3cccc(F)c3F)cc2)c1)C1CCNCC1 |  | < 30 |  |  | 0.548 | 60 |  |  |  | 
18 | O=C(Nc1ccc(OCc2ccc(-c3ccccc3)cc2)cc1)C1CCCNC1 (centres undefined) | 125 | < 30 |  |  |  |  | < 30 |  |  | 
19 | N=C(N)N1CCCC(C(=O)Nc2cccc(OCc3ccc(F)cc3)c2)C1 (centres undefined) | 274 |  |  |  | 57 |  |  |  | 160 | 
20 | O=C(Nc1ccc(OCc2ccc(F)cc2)cc1)C1CCCNC1 (centres undefined) | 116 | < 30 |  | 90 |  |  | < 30 |  |  | 
21 | O=C(Nc1cccc(OCc2ccccc2)c1)C1CCCNC1 (centres undefined) | 128 | < 30 |  |  |  |  | < 30 |  |  | 
22 | O=C(Nc1cccc(OCc2ccc(F)cc2)c1)C1CCNCC1 | 68 | < 30 |  | 36 |  |  | < 30 |  |  | 
23 | O=C(Nc1cccc(OCc2ccc(-c3ccc(C(F)(F)F)cc3)cc2)c1)C1CCNCC1 | 65.7 | < 30 | 140 |  | 0.057 |  |  | < 30 |  | 
24 | O=C(Nc1cccc(OCc2ccc(-c3ccc(F)cc3F)cc2)c1)C1CCNCC1 | 98.8 |  |  |  | 0.512 |  |  | < 30 | 54 | 
25 | O=C(Nc1cccc(OCc2ccc(-c3c(F)cc(F)cc3F)cc2)c1)C1CCNCC1 |  |  |  |  | 9.47 |  |  | < 30 | 26.7 | 
26 | N=C(N)N1CCC(C(=O)Nc2cccc(OCc3ccc(-c4ccccc4)cc3)c2)CC1 | 400 |  |  | 244 | 5.2 |  |  |  | 40.4 | 
27 | O=C(Nc1cccc(OCc2ccc(-c3ccccc3)cc2)c1)C1CCNCC1 | 111 | < 30 |  | 54 | 1 |  |  |  |  | 
28 | O=C(Nc1cccc(OCc2ccc(-c3ccccc3)cc2)c1)C1CCCNC1 (centres undefined) | 153 | < 30 |  | 87 | 2.5 |  |  |  |  | 
